The source made the active and inactive calls. The calls are words filed in the database; no cut-off is given here.
Assays:
[1] = test system: Pythium aphanidermatum; assay: Antifungal activity against Pythium aphanidermatum assessed as radial growth inhibition at 10 to 100 uM; type: functional, organism-based
Summary of the method: (§1)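 Initial screen on PDA plates (10 mL) amended with 10 or 100 μM compound, added from DMSO stocks (DMSO not exceeding 0.001% v/v) to warm (50 °C) sterile medium before pouring. Radial growth was compared with growth on unamended medium. Error bars are standard deviation.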

[2] = test system: Botrytis cinerea; assay: Antifungal activity against Botryotinia fuckeliana isolate Bcl16 assessed as radial growth inhibition during advanced test phase at 10 to 50 uM at 22 degC measured after 48 hr; type: functional, organism-based
Summary of the method: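 B. cinerea isolate BcI16 was grown on PDA amended with compound across 0-50 μM, added from DMSO stock (≤0.001% v/v final) to 50 °C medium. Plates were incubated at 22 °C for 48 h, then radial growth was measured against unamended controls.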

[3] = test system: Alternaria alternata; assay: Antifungal activity against Alternaria alternata assessed as radial growth inhibition at 100 uM; type: functional; details: read-out: GI; summary of the method: as §1
[4] = test system: Sclerotinia sclerotiorum; assay: Antifungal activity against Sclerotinia sclerotiorum isolate 1980 assessed as radial growth inhibition during advanced test phase at 10 to 50 uM at 17 degC measured after 48 hr; type: functional, organism-based
Summary of the method: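 S. sclerotiorum isolate 1980 was grown on PDA amended with compound across 0-50 μM, added from DMSO stock (≤0.001% v/v final) to 50 °C medium. Plates were incubated at 17 °C for 48 h, then radial growth was measured against unamended controls.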

[5] = test system: Rhizoctonia solani; assay: Antifungal activity against Rhizoctonia solani assessed as radial growth inhibition at 10 to 100 uM; type: functional, organism-based; summary of the method: as §1
[6] = test system: Botrytis cinerea; assay: Antifungal activity against Botryotinia fuckeliana isolate Bcl16 assessed as radial growth inhibition at 10 to 100 uM; type: functional, organism-based; summary of the method: as §1
[7] = test system: Solanum lycopersicum; assay: Phytotoxicity against Solanum lycopersicum (tomato) leaves; type: organism-based; details: in vivo
[8] = test system: Medicago sativa; assay: Phytotoxicity against Medicago sativa (alfalfa) assessed as seed germination; type: organism-based; details: in vivo
[9] = test system: Neurospora crassa; assay: Antifungal activity against Neurospora crassa strain 74-OR23-1A assessed as radial growth inhibition at 100 uM; type: functional, organism-based; summary of the method: as §1
[10] = test system: Penicillium digitatum; assay: Antifungal activity against Penicillium digitatum assessed as radial growth inhibition at 100 uM; type: functional; details: read-out: GI; summary of the method: as §1

| SMILES | growth inhibition (GI) [1] | growth inhibition (GI) [2] | inhibition of growth at 100 µM [3] [%] | growth inhibition (GI) [4] | growth inhibition (GI) [5] | growth inhibition (GI) [6] | Activity [7] | Activity [8] | growth inhibition (GI) [9] | inhibition of growth at 100 µM [10] [%] |
| --- | --- | --- | --- | --- | --- | --- | --- | --- | --- | --- |
| CC(=O)c1ccc(O)cc1 [4-HYDROXYACETOPHENONE] | Active | Active | ≤ 50 | Active | Active | Active | Non-toxic | Non-toxic | – | – |
| N/C(=C\C(=O)c1ccc2ccccc2c1)C(F)(F)F | Active | – | ≤ 50 | – | Active | Active | Non-toxic | Non-toxic | – | – |
| N/C(=C\C(=O)c1ccc(Cl)cc1)C(F)(F)C(F)(F)F | Active | Active | ≤ 50 | Active | Active | Active | Non-toxic | Non-toxic | – | – |
| N/C(=C\C(=O)c1ccc(F)cc1)C(F)(F)F | Active | – | ≤ 50 | – | Active | Active | Non-toxic | Non-toxic | Active | – |
| N/C(=C\C(=O)c1cccc(Br)c1)C(F)(F)F | Active | Active | ≤ 50 | – | Active | Active | Non-toxic | Non-toxic | Active | – |
| N/C(=C\C(=O)c1ccc(Cl)cc1)C(F)(F)F | Active | Active | ≤ 50 | – | Active | Active | Non-toxic | Non-toxic | Active | > 50 |
| N/C(=C\C(=O)c1ccc(O)cc1)C(F)(F)F | Active | Active | ≤ 50 | – | Active | Active | Non-toxic | Non-toxic | – | – |
| CC(C)(C)OC(=O)Nc1ccc(C(=O)/C=C(\N)C(F)(F)F)cc1 | Active | – | ≤ 50 | – | Active | Active | Non-toxic | Non-toxic | – | – |
| CC/C(C(=O)c1ccc(Cl)cc1)=C(/N)C(F)(F)F | Active | – | ≤ 50 | – | Active | Active | Non-toxic | Non-toxic | – | – |
| N#Cc1ccc(C(=O)/C=C(\N)C(F)(F)F)cc1 | Active | – | ≤ 50 | – | Active | Active | Non-toxic | Non-toxic | – | – |

From ChEMBL document CHEMBL3046504, “Synthesis and antifungal activity of beta-trifluoroalkyl aminovinyl ketone derivatives” (J Agric Food Chem, 2009)
